# Experimental data from ChEMBL document CHEMBL1122906, “Improved antagonists of luteinizing hormone-releasing hormone modified in position 7” (1985).
# Square brackets hold non-standard residues; d marks the D form. Peptide text beside a SMILES is read from it. dPhe(4-Cl) = N[C@H](Cc1ccc(Cl)cc1)C(=O)O; d2Nal = N[C@H](Cc1ccc2ccccc2c1)C(=O)O
# Tests used:
# Format in all cases: functional
# Rattus norvegicus [1] = species: Rattus norvegicus; assay: Percent anti-ovulatory activity in Sprague-Dawley rats against percent of 8 rats that did not ovulate at dose 50 microg
# Procedure, shortened: (§1)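 Antiovulatory activity was tested in Sprague-Dawley rats using the standard rat antiovulatory assay. Analogues were given in a 40% propylene glycol-saline vehicle at the stated microgram dose. The value is the percentage of the (n) rats in each group in which ovulation was blocked.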
# Rattus norvegicus [2] = species: Rattus norvegicus; assay: Percent anti-ovulatory activity in Sprague-Dawley rats against percent of 9 rats that did not ovulate at dose 1 microg; procedure, shortened: as §1
# Rattus norvegicus [3] = species: Rattus norvegicus; assay: Percent anti-ovulatory activity in Sprague-Dawley rats against percent of 13 rats that did not ovulate at dose 0.5 microg; procedure, shortened: as §1
# Rattus norvegicus [4] = species: Rattus norvegicus; assay: Percent anti-ovulatory activity in Sprague-Dawley rats against percent of 7 rats that did not ovulate at dose 3 microg; procedure, shortened: as §1
# Rattus norvegicus [5] = species: Rattus norvegicus; assay: Percent anti-ovulatory activity in Sprague-Dawley rats against percent of 10 rats that did not ovulate at dose 0.5 microg; procedure, shortened: as §1
# Rattus norvegicus [6] = species: Rattus norvegicus; assay: Percent anti-ovulatory activity in Sprague-Dawley rats against percent of 8 rats that did not ovulate at dose 3 microg; procedure, shortened: as §1
# Rattus norvegicus [7] = species: Rattus norvegicus; assay: Percent anti-ovulatory activity in Sprague-Dawley rats against percent of 10 rats that did not ovulate at dose 3 ug; procedure, shortened: as §1
# Rattus norvegicus [8] = species: Rattus norvegicus; assay: Percent anti-ovulatory activity in Sprague-Dawley rats against percent of 13 rats that did not ovulate at dose 7.5 microg; procedure, shortened: as §1
# Rattus norvegicus [9] = species: Rattus norvegicus; assay: Percent anti-ovulatory activity in Sprague-Dawley rats against percent of 10 rats that did not ovulate at dose 1 ug; procedure, shortened: as §1
# Rattus norvegicus [10] = species: Rattus norvegicus; assay: Percent anti-ovulatory activity in Sprague-Dawley rats against percent of 11 rats that did not ovulate at dose 3 microg; procedure, shortened: as §1
# Rattus norvegicus [11] = species: Rattus norvegicus; assay: Percent anti-ovulatory activity in Sprague-Dawley rats against percent of 5 rats that did not ovulate at dose 1 microg; procedure, shortened: as §1
# Rattus norvegicus [12] = species: Rattus norvegicus; assay: Percent anti-ovulatory activity in Sprague-Dawley rats against percent of 10 rats that did not ovulate at dose 50 microg; procedure, shortened: as §1
# Rattus norvegicus [13] = species: Rattus norvegicus; assay: Percent anti-ovulatory activity in Sprague-Dawley rats against percent of 9 rats that did not ovulate at dose 3 microg; procedure, shortened: as §1
# Rattus norvegicus [14] = species: Rattus norvegicus; assay: Percent anti-ovulatory activity in Sprague-Dawley rats against percent of 8 rats that did not ovulate at dose 1 microg; procedure, shortened: as §1
# Rattus norvegicus [15] = species: Rattus norvegicus; assay: Percent anti-ovulatory activity in Sprague-Dawley rats against percent of 10 rats that did not ovulate at dose 3 microg; procedure, shortened: as §1
# Rattus norvegicus [16] = species: Rattus norvegicus; assay: Percent anti-ovulatory activity in Sprague-Dawley rats against percent of 11 rats that did not ovulate at dose 1 microg; procedure, shortened: as §1
# Rattus norvegicus [17] = species: Rattus norvegicus; assay: Percent anti-ovulatory activity in Sprague-Dawley rats against percent of 12 rats that did not ovulate at dose 3 microg; procedure, shortened: as §1
# Rattus norvegicus [18] = species: Rattus norvegicus; assay: Percent anti-ovulatory activity in Sprague-Dawley rats against percent of 11 rats that did not ovulate at dose 0.5 ug; procedure, shortened: as §1
# Rattus norvegicus [19] = species: Rattus norvegicus; assay: Percent anti-ovulatory activity in Sprague-Dawley rats against percent of 13 rats that did not ovulate at dose 1 ug; procedure, shortened: as §1
# Rattus norvegicus [20] = species: Rattus norvegicus; assay: Percent anti-ovulatory activity in Sprague-Dawley rats against percent of 10 rats that did not ovulate at dose 1 microg; procedure, shortened: as §1
smiles,measurement,setting,value
CC(=O)N[C@H](Cc1ccc2ccccc2c1)C(=O)N[C@@H]1CSSC[C@@H](C(=O)N[C@@H](CCCN=C(N)N)C(=O)N2CCC[C@H]2C(=O)N[C@H](C)C(N)=O)NC(=O)[C@@H](CCCN=C(N)N)NC(=O)[C@H](Cc2ccc(O)cc2)NC(=O)[C@H](CO)NC(=O)[C@@H](Cc2c[nH]c3ccccc23)NC1=O,Activity,Rattus norvegicus [1],0%
CC(=O)N[C@H](Cc1ccc2ccccc2c1)C(=O)N[C@H](Cc1ccc(Cl)cc1)C(=O)N[C@H](Cc1c[nH]c2ccccc12)C(=O)N[C@@H](CO)C(=O)N[C@@H](Cc1ccc(O)cc1)C(=O)N[C@H](CCCN=C(N)N)C(=O)N[C@@H](Cc1ccc(O)cc1)C(=O)N[C@@H](CCCN=C(N)N)C(=O)N1CCC[C@H]1C(=O)N[C@H](C)C(N)=O,Activity,Rattus norvegicus [2],89%
same,Activity,Rattus norvegicus [3],31%
same,Activity,Rattus norvegicus [4],100%
CC(=O)N[C@H](Cc1ccc2ccccc2c1)C(=O)N[C@H](Cc1ccc(Cl)cc1)C(=O)N[C@H](Cc1c[nH]c2ccccc12)C(=O)N[C@H]1CSSC[C@@H](C(=O)N[C@@H](CCCN=C(N)N)C(=O)N2CCC[C@H]2C(=O)N[C@H](C)C(N)=O)NC(=O)[C@@H](CCCN=C(N)N)NC(=O)[C@H](Cc2ccc(O)cc2)NC1=O,Activity,Rattus norvegicus [1],0%
CC(=O)N[C@H](Cc1ccc2ccccc2c1)C(=O)N[C@H](Cc1ccc2ccccc2c1)C(=O)N[C@H](Cc1c[nH]c2ccccc12)C(=O)N[C@@H](CO)C(=O)N[C@@H](Cc1ccc(O)cc1)C(=O)N[C@H](CCCN=C(N)N)C(=O)N[C@@H](Cc1ccc(O)cc1)C(=O)N[C@@H](CCCN=C(N)N)C(=O)N1CCC[C@H]1C(=O)N[C@H](C)C(N)=O,Activity,Rattus norvegicus [2],11%
CC(=O)N[C@H](Cc1ccc2ccccc2c1)C(=O)N[C@H](Cc1ccc(Cl)cc1)C(=O)N[C@H](Cc1c[nH]c2ccccc12)C(=O)N[C@@H](CO)C(=O)N[C@@H](Cc1ccc(O)cc1)C(=O)N[C@H](CCCN=C(N)N)C(=O)N[C@@H](Cc1c[nH]c2ccccc12)C(=O)N[C@@H](CCCN=C(N)N)C(=O)N1CCC[C@H]1C(=O)N[C@H](C)C(N)=O,Activity,Rattus norvegicus [5],10%
same,Activity,Rattus norvegicus [6],85%
CC(=O)N[C@H](Cc1ccc2ccccc2c1)C(=O)N[C@H](Cc1ccc(Cl)cc1)C(=O)N[C@H](Cc1c[nH]c2ccccc12)C(=O)N[C@@H](CO)C(=O)N[C@@H](Cc1ccc(O)cc1)C(=O)N[C@H](CCCN=C(N)N)C(=O)N[C@H](C(=O)N[C@@H](CCCN=C(N)N)C(=O)N1CCC[C@H]1C(=O)N[C@H](C)C(N)=O)[C@@H](C)O,Activity,Rattus norvegicus [7],20%
CC(=O)N[C@H](Cc1ccc2ccccc2c1)C(=O)N[C@H](Cc1ccc(Cl)cc1)C(=O)N[C@H](Cc1c[nH]c2ccccc12)C(=O)N[C@@H](CO)C(=O)N[C@@H](Cc1ccc(O)cc1)C(=O)N[C@H](CCCN=C(N)N)C(=O)N[C@@H](CCCCN)C(=O)N[C@@H](CCCN=C(N)N)C(=O)N1CCC[C@H]1C(=O)N[C@H](C)C(N)=O,Activity,Rattus norvegicus [8],0%
CC(=O)N[C@H](Cc1ccc2ccccc2c1)C(=O)N[C@H](Cc1ccc(Cl)cc1)C(=O)N[C@H](Cc1c[nH]c2ccccc12)C(=O)N[C@@H](CO)C(=O)N[C@@H](Cc1ccc(O)cc1)C(=O)N[C@H](CCCN=C(N)N)C(=O)N[C@@H](Cc1ccc(C)cc1)C(=O)N[C@@H](CCCN=C(N)N)C(=O)N1CCC[C@H]1C(=O)N[C@H](C)C(N)=O,Activity,Rattus norvegicus [2],22%
CC(=O)N[C@H](Cc1ccc2ccccc2c1)C(=O)N[C@H](Cc1ccc(Cl)cc1)C(=O)N[C@H](Cc1c[nH]c2ccccc12)C(=O)N[C@@H](CO)C(=O)N[C@@H](Cc1ccc(O)cc1)C(=O)N[C@H](CCCN=C(N)N)C(=O)N[C@@H](Cc1ccc(F)cc1)C(=O)N[C@@H](CCCN=C(N)N)C(=O)N1CCC[C@H]1C(=O)N[C@H](C)C(N)=O,Activity,Rattus norvegicus [6],75%
same,Activity,Rattus norvegicus [9],0%
CC(=O)N[C@H](Cc1ccc2ccccc2c1)C(=O)N[C@H](Cc1ccc(Cl)cc1)C(=O)N[C@H](Cc1c[nH]c2ccccc12)C(=O)N[C@@H](CO)C(=O)N[C@@H](Cc1ccc(O)cc1)C(=O)N[C@H](CCCN=C(N)N)C(=O)N[C@@H](Cc1c(F)c(F)c(F)c(F)c1F)C(=O)N[C@@H](CCCN=C(N)N)C(=O)N1CCC[C@H]1C(=O)N[C@H](C)C(N)=O,Activity,Rattus norvegicus [10],100%
same,Activity,Rattus norvegicus [11],20%
CC(=O)N[C@H](Cc1ccc2ccccc2c1)C(=O)N[C@H](Cc1ccc(Cl)cc1)C(=O)N[C@@H]1CSSC[C@@H](C(=O)N[C@@H](CCCN=C(N)N)C(=O)N2CCC[C@H]2C(=O)N[C@H](C)C(N)=O)NC(=O)[C@@H](CCCN=C(N)N)NC(=O)[C@H](Cc2ccc(O)cc2)NC(=O)[C@H](CO)NC1=O,Activity,Rattus norvegicus [12],0%
CC(=O)N[C@H](Cc1ccc2ccccc2c1)C(=O)N[C@H](Cc1ccc(Cl)cc1)C(=O)N[C@H](Cc1c[nH]c2ccccc12)C(=O)N[C@@H](CO)C(=O)N[C@@H](Cc1ccc(O)cc1)C(=O)N[C@H](CCCN=C(N)N)C(=O)N(C)[C@@H](Cc1ccccc1)C(=O)N[C@@H](CCCN=C(N)N)C(=O)N1CCC[C@H]1C(=O)N[C@H](C)C(N)=O,Activity,Rattus norvegicus [13],11%
same,Activity,Rattus norvegicus [14],13%
CC(=O)N[C@H](Cc1ccc2ccccc2c1)C(=O)N[C@H](Cc1ccc(Cl)cc1)C(=O)N[C@H](Cc1c[nH]c2ccccc12)C(=O)N[C@@H](CO)C(=O)N[C@@H](Cc1ccc(O)cc1)C(=O)N[C@H](CCCN=C(N)N)C(=O)N[C@@H](Cc1ccc2ccccc2c1)C(=O)N[C@@H](CCCN=C(N)N)C(=O)N1CCC[C@H]1C(=O)N[C@H](C)C(N)=O,Activity,Rattus norvegicus [5],0%
same,Activity,Rattus norvegicus [15],100%
CC(=O)N[C@H](Cc1ccc2ccccc2c1)C(=O)N[C@H](Cc1ccc(Cl)cc1)C(=O)N[C@H](Cc1c[nH]c2ccccc12)C(=O)N[C@@H](CO)C(=O)N[C@@H](Cc1ccc(O)cc1)C(=O)N[C@H](CCCN=C(N)N)C(=O)N[C@@H](Cc1ccc(Cl)cc1)C(=O)N[C@@H](CCCN=C(N)N)C(=O)N1CCC[C@H]1C(=O)N[C@H](C)C(N)=O,Activity,Rattus norvegicus [16],9%
same,Activity,Rattus norvegicus [17],100%
CC(=O)N[C@H](Cc1ccc2ccccc2c1)C(=O)N[C@H](Cc1ccc(Cl)cc1)C(=O)N[C@H](Cc1c[nH]c2ccccc12)C(=O)N[C@@H](CO)C(=O)N[C@H]1CSSC[C@@H](C(=O)N[C@@H](CCCN=C(N)N)C(=O)N2CCC[C@H]2C(=O)N[C@H](C)C(N)=O)NC(=O)[C@@H](CCCN=C(N)N)NC1=O,Activity,Rattus norvegicus [1],0%
CC(=O)N[C@H](Cc1ccc2ccccc2c1)C(=O)N[C@H](Cc1ccc2ccccc2c1)C(=O)N[C@H](Cc1c[nH]c2ccccc12)C(=O)N[C@@H](CO)C(=O)N[C@@H](Cc1ccc(O)cc1)C(=O)N[C@H](CCCN=C(N)N)C(=O)N[C@@H](CC(C)C)C(=O)N[C@@H](CCCN=C(N)N)C(=O)N1CCC[C@H]1C(=O)N[C@H](C)C(N)=O,Activity,Rattus norvegicus [16],0%
CC(=O)N[C@H](Cc1ccc2ccccc2c1)C(=O)N[C@H](Cc1ccc(Cl)cc1)C(=O)N[C@H](Cc1c[nH]c2ccccc12)C(=O)N[C@@H](CO)C(=O)N[C@@H](Cc1ccc(O)cc1)C(=O)N[C@H](CCCN=C(N)N)C(=O)N[C@@H](Cc1ccccc1)C(=O)N[C@@H](CCCN=C(N)N)C(=O)N1CCC[C@H]1C(=O)N[C@H](C)C(N)=O (Ac-[d2Nal][dPhe(4-Cl)][dW]SY[dR]FRP[dA]-NH2),Activity,Rattus norvegicus [18],64%
CC(=O)N[C@H](Cc1ccc2ccccc2c1)C(=O)N[C@H](Cc1ccc(Cl)cc1)C(=O)N[C@H](Cc1c[nH]c2ccccc12)C(=O)N[C@@H](CO)C(=O)N[C@@H](Cc1ccc(O)cc1)C(=O)N[C@H](CCCN=C(N)N)C(=O)N[C@@H](CC(C)C)C(=O)N[C@@H](CCCN=C(N)N)C(=O)N1CCC[C@H]1C(=O)N[C@H](C)C(N)=O (Ac-[d2Nal][dPhe(4-Cl)][dW]SY[dR]LRP[dA]-NH2),Activity,Rattus norvegicus [19],77%
same,Activity,Rattus norvegicus [13],100%
CC(=O)N[C@H](Cc1ccc(Cl)cc1)C(=O)N[C@H](Cc1ccc(Cl)cc1)C(=O)N[C@H](Cc1c[nH]c2ccccc12)C(=O)N[C@@H](CO)C(=O)N[C@@H](Cc1ccc(O)cc1)C(=O)N[C@H](CCCN=C(N)N)C(=O)N[C@@H](Cc1ccccc1)C(=O)N[C@@H](CCCN=C(N)N)C(=O)N1CCC[C@H]1C(=O)N[C@H](C)C(N)=O (Ac-[dPhe(4-Cl)][dPhe(4-Cl)][dW]SY[dR]FRP[dA]-NH2),Activity,Rattus norvegicus [20],20%
